This is an account of results in ChEMBL document CHEMBL1649291, “ADS-J1 inhibits human immunodeficiency virus type 1 entry by interacting with the gp41 pocket region and blocking fusion-active gp41 core formation” (Antimicrob Agents Chemother, 2009).

Experiment [1] concerns MT2. Kind of experiment: Inhibition of to HIV1 3B gp120 binding to CD4-positive human MT2 cells at 10 ug/ml by ELISA. Type of experiment: cell-based. The settings on record: Human immunodeficiency virus 1. (In general: ELISA stands for enzyme-linked immunosorbent assay.)
Experiment [2] has as its system Human immunodeficiency virus 1. Nature of the experiment: Antiviral activity against HIV1 3B infected in human MT2 cells assessed as inhibition of viral p24 antigen production at 5 uM after 8 hrs by ELISA.
Experiment [3] relates to Human immunodeficiency virus 1. Kind of experiment: Binding affinity to HIV1 3B gp41 assessed as alteration of structural configuration of N36-C34 complex at 10 to 40 uM after 30 mins by spectroscopy. In short, it runs like this: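 CD spectroscopy in PBS pH 7.2: N36 preincubated with compound or PBS 37°C 30 min, then C34 added and incubated a further 30 min at 37°C; final peptides 10 µM each, compound 40 µM. Spectra at room temperature, 0.1-cm path, blank-subtracted; α-helix content from mean residue ellipticity at 222 nm relative to −33,000 deg cm2 dmol−1.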

The target of experiment [4] is C-X-C chemokine receptor type 4 (Homo sapiens) (UniProt P61073). Nature of the experiment: Inhibition of MAb12G5 binding to CXCR4 in human CEM cells at 25 uM by ELISA. Format: cell-based. The settings on record: CCRF-CEM.
Sequence of C-X-C chemokine receptor type 4 (Homo sapiens) (P61073 whole entry): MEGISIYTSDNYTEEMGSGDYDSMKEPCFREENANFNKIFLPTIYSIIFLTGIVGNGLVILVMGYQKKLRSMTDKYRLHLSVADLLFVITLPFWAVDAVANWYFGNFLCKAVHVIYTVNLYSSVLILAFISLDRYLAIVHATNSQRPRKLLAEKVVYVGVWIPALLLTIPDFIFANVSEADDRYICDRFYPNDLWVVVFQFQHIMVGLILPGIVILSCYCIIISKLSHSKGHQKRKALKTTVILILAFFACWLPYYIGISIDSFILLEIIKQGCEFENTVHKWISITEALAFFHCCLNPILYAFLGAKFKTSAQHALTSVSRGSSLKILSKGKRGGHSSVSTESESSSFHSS
Experiment [5] concerns Human immunodeficiency virus 1. Kind of experiment: Induction of alteration of preformed structural configuration of N36-C34 complex in HIV1 3B gp41 at 10 to 40 uM after 30 mins by spectroscopy. In short, it runs like this:
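Preformed-complex CD control: N36 and C34 incubated together 37°C 30 min, then compound or PBS added for a further 30 min at 37°C; final peptides 10 µM each, compound 40 µM, in PBS pH 7.2. Spectra at room temperature, blank-subtracted; helicity from 222 nm ellipticity versus −33,000 deg cm2 dmol−1.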

In experiment [6] the test system is MT2. Nature of the experiment: Inhibition of HIV1 3B gp41-mediated cell-cell fusion between viral envelope expressing human virus-infected H9 cells to human MT2 cells at 10 uM by fluorescence assay. Format: cell-based. The following applies: Human immunodeficiency virus 1. Put shortly:
(§1)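 Dye-transfer fusion: calcein-AM-labeled H9/HIV-1 IIIB cells cocultured with MT-2 cells (1:5) at 37°C for 2 h; compound at 10 µM either present throughout, or preincubated with H9/HIV-1 IIIB or with MT-2 cells 37°C 30 min then removed by two washes before adding partner cells. Fused and unfused labeled cells counted by fluorescence microscopy; triplicates, mean ± SD.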

The test system of experiment [7] is Human immunodeficiency virus 1. Nature of the experiment: Inhibition of HIV1 3B gp41 fusion-active core formation after 30 mins by N-PAGE. In short, it runs like this:
(§2)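 Native PAGE: N36 incubated with compound or PBS (or, for the preformed case, N36 with C34) at 37°C 30 min before adding the third component; final peptides 40 µM, compounds 100 µM; further 30 min 37°C. Mixed 1:1 with native sample buffer, run on 18% Tris-glycine gels at 125 V, room temperature, 2 h; Coomassie staining.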

Experiment [8] has as its system Human immunodeficiency virus 1. Nature of the experiment: Inhibition of preformed HIV1 3B gp41 fusion-active core formation at 40 to 100 uM after 30 mins by sandwich ELISA.
Experiment [9] can be described thus: Inhibition of PIE7 binding to HIV1 3B gp41 after 30 mins by ELISA. Also on record: species or system Human immunodeficiency virus 1.
Experiment [10] concerns MT2. Kind of experiment: Inhibition of HIV1 3B gp41-mediated cell-cell fusion between viral envelope expressing virus-infected human H9 cells to human MT2 cells at 10 uM measured after drug washout by fluorescence assay. Type of experiment: cell-based. The following applies: Human immunodeficiency virus 1. In short, it runs like this:
as §1

The test system of experiment [11] is Human immunodeficiency virus 1. Kind of experiment: Binding affinity to IQNI7 pocket of HIV1 3B gp41 at 1 uM after 30 mins by SPR assay. A general note: In SPR one partner is held on a chip, and binding of the other changes the refractive index at the surface.
For experiment [12], the system named is Human immunodeficiency virus 1. Kind of experiment: (§3) Inhibition of HIV1 3B gp41 fusion-active core formation after 30 mins by sandwich ELISA. Put shortly:
(§4)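 After 30 min at 37°C, mixtures added to wells coated with anti-6-HB rabbit IgG (10 µg/ml); detected with MAb NC-1, biotin anti-mouse IgG, SA-HRP, TMB at A450. Triplicates; percent inhibition calculated.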

A short description of experiment [13]: as §3. Also on record: species or system Human immunodeficiency virus 1. Put shortly: as §4
For experiment [14], the system named is MT2. Kind of experiment: Inhibition of HIV1 3B gp41-mediated cell-cell fusion between viral envelope expressing virus-infected human H9 cells to human MT2 cells at 10 uM treated 30 mins before viral infection by fluorescence assay. The following applies: Human immunodeficiency virus 1. Format: cell-based.
In experiment [15] the test system is Human immunodeficiency virus 1. Nature of the experiment: Inhibition of preformed HIV1 3B gp41 fusion-active core formation at 40 to 100 uM after 30 mins by N-PAGE. Put shortly:
as §2

The subject of experiment [16] is Human immunodeficiency virus 1. Nature of the experiment: Binding affinity to HIV1 3B gp41 assessed as effect on N36K574D-C34D632K complex formation at 40 to 100 uM after 30 mins by N-PAGE.
The subject of experiment [17] is Human immunodeficiency virus 1. Nature of the experiment: Antiviral activity against HIV1 3B infected in human MT2 cells assessed as inhibition of viral p24 antigen production at 5 uM after 1 hr by ELISA.
The test system of experiment [18] is MT2. Nature of the experiment: Inhibition of HIV1 3B gp41-mediated cell-cell fusion between viral envelope expressing virus-infected human H9 cells to human MT2 cells at 10 uM treated before addition of human MT2 cells measured after drug washout by fluorescence assay. Type of experiment: cell-based. The following applies: Human immunodeficiency virus 1. In short, it runs like this: as §1

In experiment [19] the test system is Human immunodeficiency virus 1. Kind of experiment: Binding affinity to IQ pocket of HIV1 3B gp41 at 1 uM after 30 mins by SPR assay.
Experiment [20] deals with Human immunodeficiency virus 1. The following applies: 3B, 1 uM.
The subject of experiment [21] is Human immunodeficiency virus 1. The following applies: 3B, 1 uM. This is another data set of the same source.

Calls of active or inactive are those of the source. The calls are words filed in the database; no cut-off is given here. Peptide text beside a SMILES is read from it.

For `CN1C(=O)[C@@H](c2cc(Cl)c(O)c(Cl)c2)NC(=O)[C@@H]2NC(=O)[C@@H](c3cc(Cl)c(O)c(Cl)c3)NC(=O)[C@H](NC(=O)C(=O)c3cc(Cl)c(O)c(Cl)c3)Cc3c[nH]c4c(cccc34)-c3cc2cc(c3O)Oc2ccc(cc2)C[C@H]1C(=O)N[C@@H](C(=O)O)c1ccc(O)cc1`, the inhibition (as a rule, the share of the control response that was lost under treatment) in the experiment on MT2 [1] is “Active”.

Regarding `Cc1cn([C@H]2C[C@H](N=[N+]=[N-])[C@@H](CO)O2)c(=O)[nH]c1=O`, in [2], the inhibition entry was “inactive”.

In the case of `COc1ccc(S(=O)(=O)O)cc1/N=N/c1c(S(=O)(=O)O)cc2cc(Nc3nc(Nc4ccccc4)nc(Nc4cc(C)c(/N=N/c5cc(S(=O)(=O)O)cc6cc(S(=O)(=O)O)cc(O)c56)cc4OC)n3)ccc2c1O`, the outcome in experiment [3] and in experiment [11] was Active. The inhibition in [4] is 18%; in experiment [7] it was “Dose-dependent effect”; with MT2 [10], 50%; in experiment [12] it was “Dose-dependent effect”; in the experiment with MT2 [18], 80%. Also, the outcome in [5] and in experiment [16] was inactive. For the same molecule, the inhibition result (with MT2 [6]; in experiment [17]) was “Active” each time. Moreover, the inhibition result (in experiment [8]; in the experiment on MT2 [1]; in the experiment with MT2 [14]; in experiment [15]) was “inactive” in each case. In addition, the values for the IC50 in [9] and in [13] were 0.68 µM and 3.36 µM, respectively.

For `CC[C@H](C)[C@H](NC(=O)[C@H](CCC(=O)O)NC(=O)[C@H](CC(N)=O)NC(=O)[C@H](CCC(=O)O)NC(=O)[C@@H](NC(=O)[C@H](CCCCN)NC(=O)[C@H](CCCCN)NC(=O)[C@H](CCC(N)=O)NC(=O)[C@H](CCCCN)NC(=O)[C@H](CO)NC(=O)[C@H](CCC(=O)O)NC(=O)[C@@H](NC(=O)[C@H](CCC(=O)O)NC(=O)[C@H](CCC(=O)O)NC(=O)[C@@H](NC(=O)[C@H](CCCCN)NC(=O)[C@H](CC(=O)O)NC(=O)[C@H](CCC(=O)O)NC(=O)[C@@H](NC(=O)[C@H](CCC(N)=O)NC(=O)[C@H](CCCCN)NC(=O)[C@H](CCSC)NC(=O)[C@@H](N)CCCNC(=N)N)[C@@H](C)CC)[C@@H](C)CC)[C@@H](C)CC)[C@@H](C)CC)C(=O)N[C@@H](C)C(=O)N[C@@H](CCCNC(=N)N)C(=O)N[C@H](C(=O)N[C@@H](CCCCN)C(=O)N[C@@H](CCCCN)C(=O)O)[C@@H](C)CC`, the result in [19] was inactive.

For the molecule `N=C(N)NCCC[C@H](NC(=O)[C@H](CS)NC(=O)[C@H](CCCCN)NC(=O)[C@H](CCCNC(=N)N)NC(=O)[C@H](Cc1ccc(O)cc1)NC(=O)[C@H](CS)NC(=O)[C@H](Cc1ccc(O)cc1)NC(=O)CNC(=O)[C@H](CCCCN)NC(=O)[C@H](Cc1ccc(O)cc1)NC(=O)[C@H](CS)NC(=O)[C@H](CCCCN)NC(=O)[C@H](CCCNC(=N)N)NC(=O)[C@H](Cc1ccc(O)cc1)NC(=O)[C@H](CS)NC(=O)[C@H](Cc1c[nH]c2ccccc12)NC(=O)[C@H](CCCNC(=N)N)NC(=O)[C@@H](N)CCCNC(=N)N)C(=O)O` (H-RRWCYRKCYKGYCYRKCR-OH), the inhibition result in experiment [4] was “Active”.

`c1cc(CN2CCCNCCNCCCNCC2)ccc1CN1CCCNCCNCCCNCC1`: the inhibition result in experiment [20] is “inactive”. Moreover, the inhibition result in experiment [21] was “Active”. For the same molecule, the result in experiment [11] was inactive.
